According to ChEMBL document CHEMBL1127638, “Dibasic (amidinoaryl)propanoic acid derivatives as novel blood coagulation factor Xa inhibitors” (J Med Chem, 1994):

What was measured:
[1] = molecular target: Coagulation factor X (Homo sapiens, UniProt P00742); assay: In vitro evaluation for the concentration needed for inhibiting factor Xa by 50%
[2] = In vitro evaluation for the concentration needed to double the Plasma recalcification clotting time; format: functional, Homo sapiens
Summary of the method: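 Human plasma incubated with saline or inhibitor in saline for 2 min at 37 °C. Clotting started with 20 mM CaCl2 solution. Result given as the concentration that doubles plasma clotting time (CT2).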

[3] = molecular target: Prothrombin (Homo sapiens, UniProt P00734); assay: In vitro evaluation for the concentration needed for inhibiting thrombin by 50%
[4] = tested on: Rattus norvegicus; assay: Ex vivo anticoagulant activity was measured by calculating the Activated partial thromboplastin time at 0.5 hr by dose of 300 mg/kg on oral administration in male Wistar rat; format: functional
Summary of the method: (§1)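 Male Wistar rats (200-250 g), fasted overnight, given compound dissolved in water by stomach tube. Anesthetized with sodium thiopental (100 mg/kg, ip) 15 min after dosing. Jugular vein blood taken into trisodium citrate at several time points and centrifuged to platelet-poor plasma. APTT read after mixing plasma with saline and Platerin Plus activator, clotting started with 20 mM CaCl2. Reported as test/control ratio, mean ± SE, n = 4-5.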

[5] = tested on: Rattus norvegicus; assay: Ex vivo anticoagulant activity was measured by calculating the Activated partial thromboplastin time at 1 hr by dose of 300 mg/kg on oral administration in male Wistar rat; format: functional; summary of the method: as §1
[6] = tested on: Rattus norvegicus; assay: Ex vivo anticoagulant activity was measured by calculating the Activated partial thromboplastin time at 2 hr by dose of 300 mg/kg on oral administration in male Wistar rat; format: functional; summary of the method: as §1
[7] = tested on: Rattus norvegicus; assay: Ex vivo anticoagulant activity was measured by calculating the Activated partial thromboplastin time at 4 hr by dose of 300 mg/kg on oral administration in male Wistar rat; format: functional; summary of the method: as §1
[8] = tested on: Rattus norvegicus; assay: Ex vivo anticoagulant activity was measured by calculating the Activated partial thromboplastin time (test/control) at 1 hr by dose of 100 mg/kg on oral administration in male Wistar rat; format: functional; summary of the method: as §1
[9] = tested on: Rattus norvegicus; assay: Ex vivo anticoagulant activity was measured by calculating the Activated partial thromboplastin time (test/control) at 2 hr by dose of 100 mg/kg on oral administration in male Wistar rat; format: functional; summary of the method: as §1
[10] = tested on: Rattus norvegicus; assay: Ex vivo anticoagulant activity was measured by calculating the Activated partial thromboplastin time (test/control) at 4 hr by dose of 100 mg/kg on oral administration in male Wistar rat; format: functional; summary of the method: as §1
[11] = tested on: Rattus norvegicus; assay: Ex vivo anticoagulant activity was measured by calculating the Activated partial thromboplastin time (test/control) at 0.5 h by dose of 100 mg/kg on oral administration in male Wistar rat; format: functional; summary of the method: as §1

Chain of Coagulation factor X (P00742 41-179 limits assumed): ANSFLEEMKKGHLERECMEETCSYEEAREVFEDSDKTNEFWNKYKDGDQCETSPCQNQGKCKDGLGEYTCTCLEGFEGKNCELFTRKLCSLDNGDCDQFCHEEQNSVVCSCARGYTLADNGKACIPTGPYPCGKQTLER
Chain of Coagulation factor X (P00742 235-488 limits assumed): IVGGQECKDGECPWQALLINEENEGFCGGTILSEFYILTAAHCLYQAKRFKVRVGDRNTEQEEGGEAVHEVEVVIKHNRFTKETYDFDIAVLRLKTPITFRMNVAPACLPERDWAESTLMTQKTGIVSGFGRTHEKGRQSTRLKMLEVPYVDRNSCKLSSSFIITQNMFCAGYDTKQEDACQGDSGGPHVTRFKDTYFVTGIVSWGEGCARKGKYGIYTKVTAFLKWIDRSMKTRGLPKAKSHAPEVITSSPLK

For `CC(=N)N1CC[C@H](Oc2ccc(C(Cc3cc4cc(C(=N)N)ccc4o3)C(=O)O)cc2)C1` (some centres not stated), the IC50 [1] was 0.5 µM, the CT2 [2] was 6 µM and the IC50 [3] was 15 µM.

With `CCOC(=O)C(Cc1cc2cc(C(=N)N)ccc2o1)c1ccc(O[C@H]2CCNC2)cc1` (some centres not stated) the IC50 [1] was 1 µM, the CT2 [2] was 20 µM and the Tested/Control [4] was 1.17. For the same molecule, the Tested/Control [5] was 1.17, the Tested/Control [6] was 1.19 and the Tested/Control [7] was 1.21. The IC50 [3] was 21 µM.

`N=C(N)c1ccc2oc(CCc3ccc(O[C@H]4CCNC4)cc3)cc2c1` gave an IC50 [1] of 0.94 µM, a CT2 [2] of 7.5 µM and an IC50 [3] of 100 µM.

In the case of `CCOC(=O)C(Cc1cc2ccc(C(=N)N)cc2o1)c1ccc(O[C@H]2CCNC2)cc1` (some centres not stated), the IC50 [1] is reported as 1.7 µM, the CT2 [2] is reported as 8.3 µM and the IC50 [3] is reported as 36 µM.

Work on `CC(=N)N1CC[C@H](Oc2ccc([C@@H](Cc3ccc4ccc(C(=N)N)cc4c3)C(=O)O)cc2)C1` yielded a CT2 [2] of 6 µM.

`CC(=N)N1CC[C@H](Oc2ccc(C(Cc3ccc4ccc(C(=N)N)cc4c3)C(=O)O)cc2)C1` (some centres not stated) showed a CT2 [2] of 1.3 µM.

In the case of `N=C(N)c1ccc2cc(CC(C(=O)O)c3ccc(O[C@H]4CCNC4)cc3)ccc2c1` (some centres not stated), the IC50 [1] is reported as 4.1 µM, the CT2 [2] is reported as 22 µM and the IC50 [3] is reported as > 100 µM.

In the case of `CC(=N)N1CC[C@H](Oc2ccc(CCc3cc4cc(C(=N)N)ccc4o3)cc2)C1`, the IC50 [1] is reported as 0.64 µM, the CT2 [2] is reported as 1.2 µM and the IC50 [3] is reported as 4 µM.

With `N=C(N)c1ccc2oc(C(Cc3ccc(O[C@H]4CCNC4)cc3)C(=O)O)cc2c1` (some centres not stated) the IC50 [1] was 45 µM, the CT2 [2] was 14 µM and the Tested/Control [5] was 1.33. The Tested/Control [6] was 1.15, the Tested/Control [7] was 1.16 and the IC50 [3] was 9 µM.

For `N=C(N)c1ccc2ccc(CC(C(=O)O)c3ccc(O[C@H]4CCNC4)cc3)cc2c1` (some centres not stated), the IC50 [1] was 0.2 µM, the CT2 [2] was 3.2 µM and the IC50 [3] was > 1600 µM.

In the case of `CCOC(=O)C(Cc1ccc2ccc(C(=N)N)cc2c1)c1ccc(O[C@H]2CCNC2)cc1` (some centres not stated), the IC50 [1] is reported as 0.31 µM, the CT2 [2] is reported as 3.2 µM and the IC50 [3] is reported as > 600 µM.

For `CCOC(=O)C(Cc1ccc2cc(C(=N)N)ccc2c1)c1ccc(O[C@H]2CCNC2)cc1` (some centres not stated), the IC50 [1] was 4.2 µM, the CT2 [2] was 12.4 µM and the IC50 [3] was 38 µM.

With `CC(=N)N1CC[C@H](Oc2ccc(C(Cc3cc4ccc(C(=N)N)cc4o3)C(=O)O)cc2)C1` (some centres not stated) the IC50 [1] was 0.84 µM, the CT2 [2] was 5.6 µM and the IC50 [3] was > 400 µM.

Work on `CC(=N)N1CC[C@H](Oc2ccc([C@H](Cc3ccc4ccc(C(=N)N)cc4c3)C(=O)O)cc2)C1` [DX-9065A] yielded a CT2 [2] of 0.5 µM, a Tested/Control [8] of 1.51 and a Tested/Control [9] of 1.48. For the same molecule, the Tested/Control [10] was 1.28 and the Tested/Control [11] was 1.63.

`CC(=N)N1CC[C@H](Oc2ccc(C(Cc3ccc4cc(C(=N)N)ccc4c3)C(=O)O)cc2)C1` (some centres not stated) gave a CT2 [2] of 4.4 µM.

With `N=C(N)c1ccc2cc(CC(C(=O)O)c3ccc(O[C@H]4CCNC4)cc3)oc2c1` (some centres not stated) the IC50 [1] was 1.7 µM, the CT2 [2] was 16 µM and the IC50 [3] was > 1000 µM.

For `N=C(N)c1ccc2oc(CCc3cc4cc(C(=N)N)ccc4o3)cc2c1`, the IC50 [1] was 0.1 µM, the CT2 [2] was 1.6 µM and the IC50 [3] was 5 µM.

For `N=C(N)c1ccc2oc(CC(C(=O)O)c3ccc(O[C@H]4CCNC4)cc3)cc2c1` (some centres not stated), the CT2 [2] was 14 µM, the Tested/Control [4] was 1.28 and the Tested/Control [5] was 1.4. The Tested/Control [6] was 1.25, the Tested/Control [7] was 1.2 and the IC50 [3] was 230 µM.

Work on `CCOC(=O)C(Cc1ccc(O[C@H]2CCNC2)cc1)c1cc2cc(C(=N)N)ccc2o1` (some centres not stated) yielded an IC50 [1] of 52 µM, a CT2 [2] of 31 µM and a Tested/Control [4] of 0.98. For the same molecule, the Tested/Control [5] was 1.3, the Tested/Control [6] was 1.11 and the Tested/Control [7] was 1.05. The IC50 [3] was 20 µM.
